Source: ChEMBL document CHEMBL3769360, “Phthalimido-thiazoles as building blocks and their effects on the growth and morphology of Trypanosoma cruzi” (Eur J Med Chem, 2016)
Calls of active or inactive are those of the source. The calls are words filed in the database; no cut-off is given here.

Legend:
[1] = Cytotoxicity against BALB/c mouse splenocytes assessed as highest non-toxic concentration causing >90 % incorporation of [3H]-thymidine after 24 hrs by beta counting method; assay type: cell-based, Splenocyte; conditions: read-out: MNTD90
Procedure, shortened: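 BALB/c mouse splenocytes at 5 × 10^6 cells/well in RPMI-1640 with 10% inactivated FBS. Compounds were dissolved in DMSO (10 mg/mL stock) and serially diluted to 1.0, 5.0, 10, 25, 50 and 100 (final), in triplicate. Controls were saponin and medium with DMSO. 3H-thymidine was added, then 24 h at 37 °C, 5% CO2, and beta counting. Untreated = 100%; >90% incorporation counted as nontoxic.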

[2] = tested on: Trypanosoma cruzi; assay: Trypanocidal activity against trypamostigote form of Trypanosoma cruzi Y infected in African green monkey Vero cells after 24 hrs by neubauer chamber method; assay type: functional, organism-based
Procedure, shortened: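 Y strain trypomastigotes harvested from Vero cell supernatants, 4 × 10^5 cells/well, compounds in triplicate, benznidazole as positive control. Incubated 24 h at 37 °C, 5% CO2. Motile parasites counted in a Neubauer chamber; untreated wells = 100%. IC50 by nonlinear regression over at least seven concentrations.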

[3] = tested on: Trypanosoma cruzi; assay: Trypanocidal activity against epimastigote form of Trypanosoma cruzi Dm28c after 11 days by neubauer chamber method; assay type: functional; conditions: 264 h
[4] = Lipophilicity, log P of compound; assay type: physicochemical; conditions: octanol/water
[5] = Selectivity index, ratio of MNTD90 for cytotoxicity against BALB/c mouse splenocytes to IC50 for trypamostigote form of Trypanosoma cruzi Y infected in African green monkey Vero cells; assay type: toxicity, cell-based; conditions: read-out: Selectivity Index
[6] = tested on: Trypanosoma cruzi; assay: Induction of apoptosis in trypamostigote form of Trypanosoma cruzi Y assessed as late apoptotic cells at 25 uM after 24 hrs by Annexin V-FITC/propidium iodide staining based flow cytometry relative to untreated control; assay type: functional
Procedure, shortened: (§1)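 Trypomastigotes (1 × 10^7) incubated 24 h at 37 °C with or without compound. Then labelled with annexin V-FITC and propidium iodide using a kit per the manufacturer's instructions and analysed by flow cytometry. Two independent experiments, each concentration in duplicate; comparison against untreated cells.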

[7] = tested on: Trypanosoma cruzi; assay: Induction of apoptosis in trypamostigote form of Trypanosoma cruzi Y assessed as necrotic cells at 25 uM after 24 hrs by Annexin V-FITC/propidium iodide staining based flow cytometry relative to untreated control; assay type: functional; procedure, shortened: as §1
[8] = tested on: Trypanosoma cruzi; assay: Induction of apoptosis in trypamostigote form of Trypanosoma cruzi Y assessed as late apoptotic cells after 24 hrs by Annexin V-FITC/propidium iodide staining based flow cytometry; assay type: functional, organism-based; procedure, shortened: as §1
[9] = tested on: Trypanosoma cruzi; assay: Induction of ultrastructural changes in trypamostigote form of Trypanosoma cruzi Y assessed as dilated endoplasmic reticulum at 2 times IC50 after 24 hrs by uranyl acetate/lead citrate staining based transmission electron microscopic analysis; assay type: functional, organism-based
Procedure, shortened: (§2)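 Trypomastigotes exposed for 24 h in RPMI 1640 (pH 7.5, 20 mM HEPES, 10% FBS, antibiotics) with compound at 1× or 2× the set concentration. Fixed in 2.5% glutaraldehyde, 4% formaldehyde, 0.1 M cacodylate pH 6.8, postfixed in 2% OsO4. Acetone-dehydrated, epon-embedded, sections stained with uranyl acetate/lead citrate and examined by TEM against untreated parasites.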

[10] = tested on: Trypanosoma cruzi; assay: Antitrypanosomal activity against trypamostigote form of Trypanosoma cruzi Y assessed as decrease in number of parasites after 24 hrs by scanning electron microscopic analysis; assay type: functional, organism-based
Procedure, shortened: (§3)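 Trypomastigotes cultured 24 h in RPMI 1640 (pH 7.5, 20 mM HEPES, 10% FBS, penicillin/streptomycin) with compound at two concentrations (1× and 2×). Washed in PBS and fixed in glutaraldehyde/formaldehyde in 0.1 M cacodylate pH 6.8, then OsO4 postfixed. Dehydrated in graded ethanol, CO2 critical-point dried, gold-coated and examined by SEM against untreated controls.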

[11] = tested on: Trypanosoma cruzi; assay: Induction of ultrastructural changes in trypamostigote form of Trypanosoma cruzi Y assessed as blebs in flagellum at IC50 after 24 hrs by scanning electron microscopic analysis; assay type: functional, organism-based; procedure, shortened: as §3
[12] = tested on: Trypanosoma cruzi; assay: Induction of ultrastructural changes in trypamostigote form of Trypanosoma cruzi Y assessed as alterations in reservosome at 2 times IC50 after 24 hrs by uranyl acetate/lead citrate staining based transmission electron microscopic analysis; assay type: functional, organism-based; procedure, shortened: as §2
[13] = tested on: Trypanosoma cruzi; assay: Induction of ultrastructural changes in trypamostigote form of Trypanosoma cruzi Y assessed as intense cytoplasmic vacuolization at 2 times IC50 after 24 hrs by uranyl acetate/lead citrate staining based transmission electron microscopic analysis; assay type: functional, organism-based; procedure, shortened: as §2
[14] = tested on: Trypanosoma cruzi; assay: Induction of apoptosis in trypamostigote form of Trypanosoma cruzi Y assessed as necrotic cells at 5 uM after 24 hrs by Annexin V-FITC/propidium iodide staining based flow cytometry; assay type: functional, organism-based; procedure, shortened: as §1
[15] = tested on: Trypanosoma cruzi; assay: Induction of apoptosis in trypamostigote form of Trypanosoma cruzi Y assessed as late apoptotic cells at 5 uM after 24 hrs by Annexin V-FITC/propidium iodide staining based flow cytometry; assay type: functional, organism-based; procedure, shortened: as §1
[16] = tested on: Trypanosoma cruzi; assay: Induction of ultrastructural changes in trypamostigote form of Trypanosoma cruzi Y assessed as alterations in reservosome at IC50 after 24 hrs by uranyl acetate/lead citrate staining based transmission electron microscopic analysis; assay type: functional, organism-based; procedure, shortened: as §2
[17] = tested on: Trypanosoma cruzi; assay: Induction of ultrastructural changes in trypamostigote form of Trypanosoma cruzi Y assessed as shortening of flagellum at 2 times IC50 after 24 hrs by scanning electron microscopic analysis; assay type: functional, organism-based; procedure, shortened: as §3
[18] = tested on: Trypanosoma cruzi; assay: Induction of ultrastructural changes in trypamostigote form of Trypanosoma cruzi Y assessed as abnormal chromatin condensation at IC50 after 24 hrs by uranyl acetate/lead citrate staining based transmission electron microscopic analysis; assay type: functional, organism-based; procedure, shortened: as §2
[19] = tested on: Trypanosoma cruzi; assay: Induction of apoptosis in trypamostigote form of Trypanosoma cruzi Y assessed as early apoptotic cells after 24 hrs by Annexin V-FITC/propidium iodide staining based flow cytometry; assay type: functional, organism-based; procedure, shortened: as §1
[20] = tested on: Trypanosoma cruzi; assay: Induction of apoptosis in trypamostigote form of Trypanosoma cruzi Y assessed as necrotic cells after 24 hrs by Annexin V-FITC/propidium iodide staining based flow cytometry; assay type: functional, organism-based; procedure, shortened: as §1
[21] = tested on: Trypanosoma cruzi; assay: Induction of ultrastructural changes in trypamostigote form of Trypanosoma cruzi Y assessed as swelling of kinetoplast at 2 times IC50 after 24 hrs by uranyl acetate/lead citrate staining based transmission electron microscopic analysis; assay type: functional, organism-based; procedure, shortened: as §2
[22] = tested on: Trypanosoma cruzi; assay: Induction of apoptosis in trypamostigote form of Trypanosoma cruzi Y assessed as early apoptotic cells at 5 and 25 uM after 24 hrs by Annexin V-FITC/propidium iodide staining based flow cytometry; assay type: functional, organism-based; procedure, shortened: as §1
[23] = tested on: Trypanosoma cruzi; assay: Induction of ultrastructural changes in trypamostigote form of Trypanosoma cruzi Y assessed as swelling of mitochondria at IC50 after 24 hrs by uranyl acetate/lead citrate staining based transmission electron microscopic analysis; assay type: functional, organism-based; procedure, shortened: as §2
[24] = tested on: Trypanosoma cruzi; assay: Induction of ultrastructural changes in trypamostigote form of Trypanosoma cruzi Y assessed as abnormal chromatin condensation at 2 times IC50 after 24 hrs by uranyl acetate/lead citrate staining based transmission electron microscopic analysis; assay type: functional, organism-based; procedure, shortened: as §2
[25] = tested on: Trypanosoma cruzi; assay: Induction of ultrastructural changes in trypamostigote form of Trypanosoma cruzi Y assessed as loss of cytoplasmic material at IC50 after 24 hrs by uranyl acetate/lead citrate staining based transmission electron microscopic analysis; assay type: functional, organism-based; procedure, shortened: as §2
[26] = tested on: Trypanosoma cruzi; assay: Induction of ultrastructural changes in trypamostigote form of Trypanosoma cruzi Y assessed as intense cytoplasmic vacuolization at IC50 after 24 hrs by uranyl acetate/lead citrate staining based transmission electron microscopic analysis; assay type: functional, organism-based; procedure, shortened: as §2

O=C1c2ccccc2C(=O)N1C/C=N/N=c1\scc(-c2ccc(Cl)c(Cl)c2)n1-c1ccccc1
MNTC at 24 h [1]: 197 µM

O=C1c2ccccc2C(=O)N1Nc1nc(-c2ccc(Cl)cc2)cs1
IC50 [2]: 86.2 µM | IC50 [3]: 30.6 µM | MNTC at 24 h [1]: 2.8 µM

O=C1c2ccccc2C(=O)N1C/C=N/N=c1\scc(-c2ccc(Cl)cc2)n1-c1ccccc1
IC50 [2]: 18.4 µM | IC50 [3]: 10.6 µM | MNTC at 24 h [1]: 211 µM

O=C1c2ccccc2C(=O)N1Nc1nc(-c2ccc(Cl)c(Cl)c2)cs1
IC50 [2]: 88.8 µM | IC50 [3]: 69.3 µM | MNTC at 24 h [1]: 2.6 µM

O=C1c2ccccc2C(=O)N1C/C=N/N=c1\scc(-c2ccc(-c3ccccc3)cc2)n1-c1ccccc1
IC50 [2]: 98 µM | IC50 [3]: 44.2 µM | MNTC at 24 h [1]: 194 µM

O=C1c2ccccc2C(=O)N1Nc1nc(-c2ccc3ccccc3c2)cs1
IC50 [2]: 4.7 µM | IC50 [3]: 8 µM | logP [4]: 4.98 | MNTC at 24 h [1]: 269 µM

O=C1c2ccccc2C(=O)N1Nc1nc(-c2ccc(-c3ccccc3)cc2)cs1
IC50 [2]: 27.5 µM | IC50 [3]: 4 µM | logP [4]: 5.66 | MNTC at 24 h [1]: 252 µM

COc1ccc(-c2cs/c(=N\N=C\CN3C(=O)c4ccccc4C3=O)n2-c2ccccc2)cc1
IC50 [2]: 10 µM | MNTC at 24 h [1]: 213 µM

O=C1c2ccccc2C(=O)N1C/C=N/NC(=S)Nc1ccccc1
IC50 [3]: 36.9 µM | MNTC at 24 h [1]: 50 µM

O=C1c2ccccc2C(=O)N1C/C=N/N=c1\scc(-c2ccc3ccccc3c2)n1-c1ccccc1
IC50 [2]: 0.5 µM | selectivity ratio [5]: 410 | IC50 [3]: 11.9 µM | MNTC at 24 h [1]: 205 µM

O=C1c2ccccc2C(=O)N1C/C=N/N=c1\scc(-c2ccc(Br)cc2)n1-c1ccccc1
IC50 [2]: 9.7 µM | MNTC at 24 h [1]: 96.6 µM

O=C(Cn1ccnc1[N+](=O)[O-])NCc1ccccc1 [BENZNIDAZOLE]
IC50 [2]: 6.3 µM | selectivity ratio [5]: 15.2 | Activity [6]: 56% | Activity [7]: 56%

Cc1sc(NN2C(=O)c3ccccc3C2=O)nc1-c1ccc(Br)cc1
IC50 [2]: 38.2 µM | IC50 [3]: 13.9 µM | MNTC at 24 h [1]: 2.4 µM

O=C1c2ccccc2C(=O)N1C/C=N/N=c1\scc(-c2ccc([N+](=O)[O-])cc2)n1-c1ccccc1
IC50 [2]: 3.2 µM | selectivity ratio [5]: 64.6 | IC50 [3]: 12.2 µM | MNTC at 24 h [1]: 207 µM

O=C1c2ccccc2C(=O)N1C/C=N/N=c1\scc(-c2cccc([N+](=O)[O-])c2)n1-c1ccccc1
IC50 [2]: 0.9 µM | Activity [8]: Dose-dependent effect | Activity [9]: Active | Activity [10]: Dose-dependent effect | Activity [11]: Active | Activity [12]: Active | selectivity ratio [5]: 115 | Activity [13]: Active | IC50 [3]: 6 µM | Activity [14]: inactive | Activity [15]: inactive | Activity [16]: Active | Activity [17]: Active | Activity [18]: Active | Activity [19]: inactive | Activity [20]: Dose-dependent effect | Activity [21]: Active | Activity [6]: 11% | Activity [22]: inactive | Activity [23]: Active | Activity [24]: Active | MNTC at 24 h [1]: 103 µM | Activity [25]: Active | Activity [7]: 11% | Activity [26]: Active
